The record followed here is ChEMBL document CHEMBL1123102, “Synthesis and anthelmintic activity of 5(6)-(benzimidazol-2-ylcarbamoyl) and (4-substituted piperazin-1-yl)benzimidazoles” (1985).

The test system of test [1] is Rattus norvegicus. As to the kind of experiment: Antitapeworm activity evaluated as (percent animal freed of worms) against Hymenolepis nana in rat (dose 100 mg/kg X 3)administered orally. As to conditions: route oral. The format is functional. Summed up: (§1)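 Newly weaned male albino rats (Freiburg strain, 25–30 g) were infected orally with 200 viable H. nana ova. Those passing eggs on day 17 were treated orally, 3–5 per group, three daily doses after a 5–6 h fast. Rats were fasted again on day 3 of treatment and sacrificed. Worms with scolices and worm-free animals were scored.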

Test [2] has as its system Rattus norvegicus. The experiment in a line: Antitapeworm activity evaluated as reduction of worms with scolices against Hymenolepis nana in rat (dose 100 mg/kg X 3)administered orally. Conditions: route oral. The format is functional. Summed up: as §1
In test [3] the test system is Rattus norvegicus. The experiment in a line: Antitapeworm activity evaluated as reduction of worms with scolices against Hymenolepis nana in rat (dose 50 mg/kg X 3)administered orally. The format is functional. Conditions: route oral. Summed up: as §1
Test [4] relates to Rattus norvegicus. The experiment in a line: Antitapeworm activity evaluated as reduction of worms with scolices against Hymenolepis nana in rat (dose 250 mg/kg X 3) administered orally. The format is functional. Conditions: route oral. The essentials:
as §1

Test [5] has as its system Rattus norvegicus. As to the kind of experiment: Antitapeworm activity evaluated as(percent animal freed of worms) against Hymenolepis nana in rat (dose 50 mg/kg X 3)administered orally. The format is functional. Conditions: route oral. The essentials: as §1
Test [6] concerns Rattus norvegicus. The experiment in a line: Antitapeworm activity evaluated as(percent animal freed of worms) against Hymenolepis nana in rat ( dose 250 mg/kg X 3)administered orally. The format is functional. As to conditions: route oral. Summed up:
as §1

In test [7] the test system is Rattus norvegicus. The experiment in a line: Antitapeworm activity evaluated as reduction of worms with scolices against Hymenolepis nana in rat ( dose 250 mg/kg X 3) administered orally. As to conditions: route oral. The format is functional. The essentials:
as §1

For test [8], the system named is Rattus norvegicus. The experiment in a line: Antifilarial activity evaluated as (percent reduction of microfilariae) against Litomosoides carinii in Coton rat, at a dose (30 mg/kg X 5) administered intraperitoneally. The format is functional. Summed up: (§2)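 Cotton rats (Sigmodon hispidus) infected with L. carinii by vector mite (Liponyssus bacoti) transmission. Animals with ≥250 microfilariae per 5 µL blood after prepatency were used, 3–4 per experiment. Drug was given i.p. in water or Tween 80 suspension daily for 5 days. Blood smears were read weekly up to 6 weeks. Adult worms were examined at sacrifice on day 42.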

Test [9] deals with Rattus norvegicus. As to the kind of experiment: Antifilarial activity evaluated as (persistance of microfilaricidal effect) against Litomosoides carinii in Coton rat, at a dose (30 mg/kg X 5) administered intraperitoneally. The format is functional. The essentials:
as §2

Test [10] relates to Rattus norvegicus. The experiment in a line: Antifilarial activity evaluated as (percent death of adult worms on day 42) against Litomosoides carinii in Coton rat, at a dose (30 mg/kg X 5) administered intraperitoneally. The format is functional. The essentials:
(§3)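 Cotton rats (Sigmodon hispidus) were infected with L. carinii through the vector Liponyssus bacoti. At the end of the prepatent period, animals with at least 250 microfilariae per blood sample were selected, 3–4 per experiment. Drug in water or Tween 80 suspension was given ip daily for 5 days. Blood smears were taken weekly up to 6 weeks. On day 42, animals were killed and the condition of adult male and female worms assessed.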

Test [11] relates to Rattus norvegicus. As to the kind of experiment: Antitapeworm activity evaluated as(percent animal freed of worms) against Hymenolepis nana in rat (dose 250 mg/kg X 3)administered orally. The format is functional. As to conditions: route oral. Summed up: as §1
Test [12] concerns Rattus norvegicus. As to the kind of experiment: Antitapeworm activity evaluated as(percent animal freed of worms) against Hymenolepis nana in rat (dose 400 mg/kg X 3)administered orally. Conditions: route oral. The format is functional. Summed up:
as §1

Test [13] has as its system Rattus norvegicus. The experiment in a line: Antitapeworm activity evaluated as reduction of worms with scolices against Hymenolepis nana in rat ( dose 400 mg/kg X 3) administered orally. The format is functional. As to conditions: route oral. Summed up:
as §1

In test [14] the test system is Rattus norvegicus. The experiment in a line: Antifilarial activity evaluated as (percent reduction of microfilariae) against Litomosoides carinii in Coton rat, at a dose (6 mg/kg X 5) administered intraperitoneally. The format is functional. The essentials:
as §2

The subject of test [15] is Rattus norvegicus. The experiment in a line: Antifilarial activity evaluated as (persistance of microfilaricidal effect)against Litomosoides carinii in Coton rat, at a dose (6 mg/kg X 5)administered intraperitoneally. The format is functional. Summed up:
as §2

Test [16] deals with Rattus norvegicus. As to the kind of experiment: Antifilarial activity evaluated as (percent death of adult worms on a day 42) against Litomosoides carinii in Coton rat, at a dose (6 mg/kg X 5) administered intraperitoneally; Nil. The format is functional, organism-based. The essentials: as §3
In test [17] the test system is Rattus norvegicus. The experiment in a line: Antifilarial activity evaluated as (percent death of adult worms on day 42) against Litomosoides carinii in Cotton rat, at a dose (30 mg/kg X 5) administered intraperitoneally. The format is functional. The essentials: as §3
For test [18], the system named is Rattus norvegicus. The experiment in a line: Antifilarial activity evaluated as (persistance of microfilaricidal effect)against Litomosoides carinii in Cotton rat, at a dose (30 mg/kg X 5) administered intraperitoneally. The format is functional. The essentials: as §2
The subject of test [19] is Rattus norvegicus. The experiment in a line: Antitapeworm activity evaluated as reduction of worms with scolices against Hymenolepis nana in rat ( dose 250 mg/kg X3 )administered orally. The format is functional. As to conditions: route oral. Summed up:
as §1

Take `COC(=O)Nc1nc2cc(N3CCN(C(=O)c4ccccc4)CC3)ccc2[nH]1`: the Reduction turned out to be 100% in [1]; 100% in [2]; 100% in test [3]; 100% in test [4]; 85% in [5]; 100% in test [6].

As for `CCN(CC)C(=O)N1CCN(c2ccc3[nH]c(NC(=O)OC)nc3c2)CC1`, the Reduction in [7] and in test [11] was 100% in each case. Also, the Removal in test [8] is on record as more than 95%. In test [9], this molecule came in with an Activity of 42. The molecule further displayed a Death in [10] of 100%.

`COC(=O)Nc1nc2cc(C(=O)c3ccccc3)ccc2[nH]1` [MEBENDAZOLE]: the Reduction in [12] and in test [13] was 0% each time.

Turning to `CCN(CC)C(=O)N1CCN(C)CC1` [DIETHYLCARBAMAZINE], in test [14], the Removal is reported as more than 95%. In [15], this molecule had an Activity of 7. Moreover, the Death result in test [16] is reported as “Nil”.

`COC(=O)Nc1nc2cc(N3CCN(C(=O)c4ccco4)CC3)ccc2[nH]1` had a Removal in test [8] of more than 90%. In test [17], this molecule came in with a Death of 90%. Also, the Reduction in test [11] and in test [19] was 100% in each case. Also, the Activity in test [18] is 42.
